Assay outcomes as filed in PubChem.
An excerpt weighted towards active compounds, which were near 2.6% of everything screened.
NadD block = inhibitors of Staphylococcus aureus NadD; purified NadD enzyme, colorimetric absorbance read-out; inhibition, % at 20 µM; 360,000 compounds, 0.78% hits; AID 602399; in the data active = inhibition above about 26%
rCAG RNA binder = molecules binding r(CAG) RNA repeats; 370,000 compounds, 1.3% hits; r(CAG) RNA repeat, TO-PRO-1 dye displacement fluorescence; inhibition, % at 3 µM;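 active = inhibition above the plate cutoff, the mean of all test compounds on that plate plus 3 SD, cut at about 35% in these data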;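 also: 0% = DMSO alone and 100% = 100 µM mitoxantrone as full dye displacement; higher means more dye released from RNA so lower well fluorescence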
LMPTP block = LMPTP (human) inhibition | P24666 | recombinant LMPTP-A, OMFP fluorogenic substrate, fluorescence intensity | inhibition, % at 20 µM | 360,000 compounds, 0.22% hits;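 active = compounds that cut the enzyme signal by at least half of the control window in the single-dose screen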;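 also: plate controls were DMSO wells with enzyme plus substrate for no effect and substrate without enzyme for full effect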
Target sequence (P24666 whole entry, looked up): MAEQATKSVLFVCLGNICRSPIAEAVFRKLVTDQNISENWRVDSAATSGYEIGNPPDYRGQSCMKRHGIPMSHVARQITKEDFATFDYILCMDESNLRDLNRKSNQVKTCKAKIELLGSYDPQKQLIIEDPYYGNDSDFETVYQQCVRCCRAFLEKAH
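Material: LMPTP-A; amount: 0.625 nM enzyme; doses: single 20 µM dose; times: reaction 50 min, room temperature, dark; technique: fluorescence intensity of OMFP turnover product; benchmarks: no-enzyme and uninhibited controls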
STEP block = blocks human striatal-enriched tyrosine phosphatase; inhibition, % at 20 µM; 360,000 compounds, 0.25% hits; recombinant STEP, OMFP fluorogenic substrate, fluorescence; P54829; AID 588621;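 active = inhibition at 20 µM, scaled per plate between control wells, above about 37%, limit read from the data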;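 also: 0% = DMSO with enzyme and substrate and 100% = substrate only without enzyme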
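Measure: Control-normalized % inhibition with plate pattern correction | Test system: STEP phosphatase, cell-free reaction | Medium: pH 6.0 Bis-Tris with DTT and Tween 20 | Technique: Fluorescence, 480/540 nm | Times: Reaction 20 min, ambient temperature | Doses: Single compound dose of 20 µM, 1% DMSO final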
Scp-1 inhibitor = Scp-1 (human) phosphatase inhibition; Recombinant Scp1, phosphopeptide, malachite green phosphate absorbance; inhibition, % at 20 µM; 340,000 compounds, 0.88% hits; AID 493091;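 active = inhibition above about 50% at 20 µM, limit read from the data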;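 also: plate controls were DMSO wells with enzyme for no effect and wells lacking enzyme for full effect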
Target sequence (Q9GZU7 76-261 limits assumed): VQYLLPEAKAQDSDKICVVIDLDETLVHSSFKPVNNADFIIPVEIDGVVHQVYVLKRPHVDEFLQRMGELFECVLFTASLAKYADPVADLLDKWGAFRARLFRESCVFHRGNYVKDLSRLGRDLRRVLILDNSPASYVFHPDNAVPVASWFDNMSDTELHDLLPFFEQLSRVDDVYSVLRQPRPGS
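assay system = SCP-1 phosphatase catalytic domain, residues 76-261 | buffer or medium = 50 mM Tris acetate pH 5.5, 0.005% Tween-20, 10 mM MgCl2 | incubation = enzyme reaction 45 min at room temperature, colour 5 min, stabilisation 30 min | signal = Phosphate-binding colour reagent, absorbance read at 630 nm | measure = % inhibition at 20 µM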
rCAG binder conf = r(CAG) RNA repeat binding, confirmation | shares compounds with rCAG RNA binder | TO-PRO-1 dye displacement fluorescence | inhibition, % at 3 µM | 4,300 compounds, 70% hits | AID 652065;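 active = inhibition above a per-plate cutoff, the mean inhibition of sample wells plus 3 SD, cut at about 35% in these data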;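 also: loss of TO-PRO-1 fluorescence as compound displaces dye from 1x1 AA loop RNA; 0% = DMSO only wells and 100% = 100 µM mitoxantrone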
DNA CAG counter = counter-screen for rCAG RNA binders: DNA CAG dye complex inhibitors | shares compounds with rCAG RNA binder | d(CAG) DNA oligo TO-PRO-1 dye displacement, fluorescence | inhibition, % at 3 µM | 4,300 compounds, 94% hits;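 active = inhibition above its plate's cutoff, the mean test-well inhibition plus 3 SD, cut at about 4.8% in these data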;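 also: 0% = DNA dye mix with DMSO and 100% = 100 µM mitoxantrone; hits displace the dye from DNA and so lower well fluorescence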
DNA CAG DR = DNA CAG dye complex inhibition, dose response counter-screen | AID 686960 | 250 compounds, 20% hits | shares compounds with rCAG RNA binder | IC50, µM | DNA CAG/GTC duplex TO-PRO-1 dye displacement fluorescence; in the data active = IC50 below about 10 µM
Numbers without * were called inactive.

Results for CCCCCN1CCCCC(NC(=O)c2cc(OC)c(OC)c(OC)c2)C1=O (centres undefined) ?
rCAG RNA binder: -1

Results for CCOC(=O)C1=C(C(=O)OCC)C2N(Cc3ccc(C#N)cc3)c3ccccc3[C@@]23C[C@@H](C(=O)OC)N(S(=O)(=O)c2ccc(C)cc2)C3=N1 (some centres undefined) ?
rCAG RNA binder: 16

How did COC(=O)[C@]12C[C@H](CC(=O)NCc3cccc4ccccc34)C(=O)N(CCc3ccc(OC)c(OC)c3)C1=C[C@H](COCc1ccccc1)O[C@@H]2C do in these assays?
rCAG RNA binder: 11

What do the screens show for `O=C(NNC(=O)c1ccccc1O)c1ccc(Cl)c(S(=O)(=O)N2CCc3ccccc32)c1`?
NadD block: 24; rCAG RNA binder: 48*; LMPTP block: 4; STEP block: -1; Scp-1 inhibitor: -11; rCAG binder conf: 52*; DNA CAG counter: 19*

How did O=S1(=O)CCOC[C@H](Cc2ccccc2)N1Cc1ccccc1 do in these assays?
NadD block: -4; rCAG RNA binder: -1; LMPTP block: 2; STEP block: -2; Scp-1 inhibitor: -11

What do the screens show for `CCc1nnc(NS(=O)(=O)c2ccc(NC(=O)c3ccc(S(=O)(=O)N(CC)CC)cc3)cc2)s1`?
NadD block: 4; rCAG RNA binder: 76*; LMPTP block: 0; STEP block: 1; Scp-1 inhibitor: -19; rCAG binder conf: 67*; DNA CAG counter: 29*

What do the screens show for `Cc1ccc(Sc2ncccc2C(=O)NCc2cc([N+](=O)[O-])ccc2O)cc1C`?
NadD block: 5; rCAG RNA binder: 35*; LMPTP block: 2; STEP block: 0; Scp-1 inhibitor: -2; rCAG binder conf: 22; DNA CAG counter: 5.3*

How did COc1ccccc1C(=O)N1CCN(C(=O)[C@@H](Cc2ccccc2)NC(=O)[C@H]2O[C@@H](n3cnc(C(N)=O)n3)[C@H](O)[C@@H]2O)CC1 do in these assays?
rCAG RNA binder: -1

Results for O=C1C(=Cc2cn(-c3ccccc3)nc2-c2ccc(OCc3ccccc3)cc2)SC(=S)N1CCS(=O)(=O)O ?
NadD block: 50*; rCAG RNA binder: 59*; LMPTP block: 88*; STEP block: 10; rCAG binder conf: 72*; DNA CAG counter: 49*
